Test results reported in ChEMBL document CHEMBL1131316, “Potent antagonists of somatostatin: synthesis and biology” (J Med Chem, 1998).
Positions of bridges follow the written chain, without caps; N, C: chain ends. Non-standard residues stand in square brackets, D forms with d. Residues, ends and D or L forms follow the SMILES beside them. Phe(4-NO2) = N[C@@H](Cc1ccc([N+](=O)[O-])cc1)C(=O)O; dDip = N[C@@H](C(=O)O)C(c1ccccc1)c1ccccc1; Dip = N[C@H](C(=O)O)C(c1ccccc1)c1ccccc1; 2Nal = N[C@@H](Cc1ccc2ccccc2c1)C(=O)O; d2Nal = N[C@H](Cc1ccc2ccccc2c1)C(=O)O; 3Pal = N[C@@H](Cc1cccnc1)C(=O)O

Columns and labels:
[1] = molecular target: Somatostatin receptor type 1 (Homo sapiens, UniProt P30872); assay: Binding affinity towards cloned human somatostatin 1 (hsst) receptor
Summary of the method: (§1)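 Membranes from CHO-K1 cells stably transfected with the human receptor subtype (calcium phosphate transfection, G418 selection), homogenised and washed in Tris-HCl. Separated by filtration on PEI-soaked GF/C filters; nonspecific binding with 1.0 µM SRIF.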

[2] = molecular target: Somatostatin receptor type 2 (Homo sapiens, UniProt P30874); assay: Binding affinity towards cloned human somatostatin 2 (hsst) receptor; summary of the method: as §1
[3] = molecular target: Somatostatin receptor type 3 (Homo sapiens, UniProt P32745); assay: Binding affinity towards cloned human somatostatin 3 (hsst) receptor; summary of the method: as §1
[4] = molecular target: Somatostatin receptor type 5 (Homo sapiens, UniProt P35346); assay: Binding affinity towards cloned human somatostatin 5 (hsst) receptor; summary of the method: as §1
[5] = molecular target: Somatostatin receptor type 4 (Homo sapiens, UniProt P31391); assay: Binding affinity towards cloned human somatostatin 4 (hsst) receptor
Somatostatin receptor = assay: Compound was tested for in vitro SRIF inhibition of GH release in rats; format: functional
Summary of the method: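 Adult male rat anterior pituitary cells, dispersed with trypsin/DNase, cultured 4-5 days. Then 3 h at 37 °C in medium 199 with 1% BSA, GHRH(1-29)NH2 1 nM and SRIF 1 nM, with analogue at six doses (up to 10 µM, some to 100 µM), triplicate wells. GH in medium measured by double-antibody RIA. Antagonist IC50 taken from n separate dose-response curves.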

Chain of Somatostatin receptor type 3 (P32745 whole entry): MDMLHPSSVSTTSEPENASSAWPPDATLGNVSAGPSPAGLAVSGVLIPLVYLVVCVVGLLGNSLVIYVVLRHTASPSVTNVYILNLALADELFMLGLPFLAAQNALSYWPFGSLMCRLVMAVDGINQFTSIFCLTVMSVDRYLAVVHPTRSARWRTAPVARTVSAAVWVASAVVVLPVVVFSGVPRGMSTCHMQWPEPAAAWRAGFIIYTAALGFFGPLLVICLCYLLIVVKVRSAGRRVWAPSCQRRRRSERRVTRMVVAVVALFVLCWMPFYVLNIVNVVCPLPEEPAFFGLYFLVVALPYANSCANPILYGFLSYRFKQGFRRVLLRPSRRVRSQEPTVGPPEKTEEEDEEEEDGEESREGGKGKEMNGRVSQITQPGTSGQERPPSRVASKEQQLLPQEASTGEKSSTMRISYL
Chain of Somatostatin receptor type 5 (P35346 whole entry): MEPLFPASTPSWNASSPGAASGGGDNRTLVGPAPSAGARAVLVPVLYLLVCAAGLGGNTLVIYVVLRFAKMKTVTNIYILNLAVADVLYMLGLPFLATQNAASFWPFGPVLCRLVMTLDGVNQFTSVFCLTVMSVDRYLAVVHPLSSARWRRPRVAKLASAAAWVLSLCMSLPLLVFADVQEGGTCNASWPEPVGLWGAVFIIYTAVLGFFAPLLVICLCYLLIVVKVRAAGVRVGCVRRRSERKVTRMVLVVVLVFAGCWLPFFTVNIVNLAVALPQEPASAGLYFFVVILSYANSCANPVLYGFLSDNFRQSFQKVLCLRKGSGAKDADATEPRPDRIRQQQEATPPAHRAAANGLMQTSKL
Chain of Somatostatin receptor type 2 (P30874 whole entry): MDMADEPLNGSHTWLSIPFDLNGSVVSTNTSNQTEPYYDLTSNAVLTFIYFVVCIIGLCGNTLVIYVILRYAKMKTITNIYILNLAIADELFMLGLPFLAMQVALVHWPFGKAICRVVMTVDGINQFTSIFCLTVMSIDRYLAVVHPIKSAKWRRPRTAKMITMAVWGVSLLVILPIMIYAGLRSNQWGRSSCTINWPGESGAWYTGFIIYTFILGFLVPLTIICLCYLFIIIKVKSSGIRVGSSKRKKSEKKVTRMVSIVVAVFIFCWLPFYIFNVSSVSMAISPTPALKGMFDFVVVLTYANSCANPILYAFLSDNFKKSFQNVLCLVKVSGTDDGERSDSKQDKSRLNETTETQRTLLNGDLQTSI
Chain of Somatostatin receptor type 1 (P30872 whole entry): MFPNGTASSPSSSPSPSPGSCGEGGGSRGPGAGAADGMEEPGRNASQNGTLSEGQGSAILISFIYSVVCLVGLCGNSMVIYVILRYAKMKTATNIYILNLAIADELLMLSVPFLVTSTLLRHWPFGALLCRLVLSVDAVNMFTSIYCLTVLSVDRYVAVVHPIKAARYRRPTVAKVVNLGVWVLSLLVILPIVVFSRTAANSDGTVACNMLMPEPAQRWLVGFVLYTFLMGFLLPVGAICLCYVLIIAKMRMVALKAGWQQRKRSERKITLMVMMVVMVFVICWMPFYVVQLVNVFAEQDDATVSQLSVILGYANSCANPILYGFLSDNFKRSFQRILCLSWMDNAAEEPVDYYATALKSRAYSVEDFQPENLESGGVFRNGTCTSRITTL
Chain of Somatostatin receptor type 4 (P31391 whole entry): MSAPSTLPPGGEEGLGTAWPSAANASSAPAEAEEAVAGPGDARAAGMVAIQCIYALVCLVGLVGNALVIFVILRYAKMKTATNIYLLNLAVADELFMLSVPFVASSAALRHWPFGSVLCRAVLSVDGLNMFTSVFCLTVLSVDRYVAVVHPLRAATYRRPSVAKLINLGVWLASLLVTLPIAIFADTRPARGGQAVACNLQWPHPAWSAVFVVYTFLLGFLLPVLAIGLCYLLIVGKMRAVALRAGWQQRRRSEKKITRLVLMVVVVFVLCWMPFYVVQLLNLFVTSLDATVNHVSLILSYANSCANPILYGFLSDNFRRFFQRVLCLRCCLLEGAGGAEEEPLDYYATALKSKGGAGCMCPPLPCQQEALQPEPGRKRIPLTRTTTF

Row | IC50 [1] [nM] | Ki [2] [nM] | IC50 [3] [nM] | Ki [4] [nM] | IC50 [5] [nM] | IC50 (Somatostatin receptor) [nM] | Compound
1 | 2000 | 37.6 | 161 | 302 | 1000 | – | CC(C)[C@@H]1NC(=O)[C@H](CCCCN)NC(=O)[C@@H](Cc2c[nH]c3ccccc23)NC(=O)[C@H](Cc2ccc(O)cc2)NC(=O)[C@H](NC(=O)[C@@H](N)Cc2ccc3ccccc3c2)CSSC[C@@H](C(=O)N[C@@H](Cc2ccc3ccccc3c2)C(N)=O)NC1=O
2 | – | – | – | – | – | 35.3 | CC(C)[C@@H]1NC(=O)[C@H](CCCCN)NC(=O)[C@@H](Cc2c[nH]c3ccccc23)NC(=O)[C@H](Cc2ccc(O)cc2)NC(=O)[C@@H](NC(=O)[C@@H](N)Cc2ccc3ccccc3c2)CSSC[C@H](C(=O)N[C@@H](Cc2ccc3ccccc3c2)C(N)=O)NC1=O
3 | 1000 | 797 | 648 | 2740 | 1000 | – | CC(C)[C@H](NC(=O)[C@H](CCCCN)NC(=O)[C@@H](Cc1c[nH]c2ccccc12)NC(=O)[C@H](Cc1ccc(O)cc1)NC(=O)[C@@H](Cc1ccc(Cl)cc1)NC(=O)[C@@H](N)Cc1ccccc1)C(=O)N[C@@H](Cc1ccccc1)C(=O)N[C@H](C(N)=O)[C@@H](C)O
4 | 1000 | 445 | 216 | 1180 | 1000 | – | C[C@@H](O)[C@H](NC(=O)[C@H](Cc1ccccc1)NC(=O)[C@@H](NC(=O)[C@H](CCCCN)NC(=O)[C@@H](Cc1c[nH]c2ccccc12)NC(=O)[C@H](Cc1ccc(O)cc1)NC(=O)[C@@H](Cc1ccccc1)NC(=O)[C@@H](N)Cc1ccccc1)[C@@H](C)O)C(N)=O
5 | 1000 | 2550 | 821 | – | 1000 | – | CC(C)[C@@H]1NC(=O)[C@H](CCCCN)NC(=O)[C@@H](Cc2c[nH]c3ccccc23)NC(=O)[C@H](Cc2ccc(O)cc2)NC(=O)[C@H](NC(=O)[C@H](N)Cc2ccccc2)C(C)(C)SSC[C@@H](C(=O)N[C@H](C(N)=O)[C@@H](C)O)NC1=O
6 | 1000 | 1000 | 1000 | 1000 | 1000 | – | CC(=O)N[C@@H]1CSSC[C@@H](C(=O)N[C@H](C(N)=O)[C@@H](C)O)NC(=O)[C@H](C(C)C)NC(=O)[C@H](CCCCN)NC(=O)[C@@H](Cc2c[nH]c3ccccc23)NC(=O)[C@H](Cc2ccc(O)cc2)NC1=O
7 | 1000 | 183 | 140 | – | 1000 | – | CC[C@@H]1NC(=O)[C@H](CCCCN)NC(=O)[C@@H](Cc2c[nH]c3ccccc23)NC(=O)[C@H](Cc2ccc(O)cc2)NC(=O)[C@H](NC(=O)[C@H](N)Cc2ccccc2)CSSC[C@@H](C(=O)N[C@H](C(N)=O)[C@@H](C)O)NC1=O
8 | 723 | 34.8 | 5.6 | 28 | – | – | C[C@@H](O)[C@@H]1NC(=O)[C@H](CCCCN)NC(=O)[C@@H](Cc2c[nH]c3ccccc23)NC(=O)[C@H](Cc2ccccc2)NC(=O)[C@H](Cc2ccccc2)NC(=O)[C@H](N)CSSC[C@H](C(N)=O)NC(=O)[C@H](Cc2ccccc2)NC1=O
9 | 1000 | 566 | 1360 | 1000 | 1000 | – | C[C@@H](O)[C@H](NC(=O)[C@@H]1CSSC[C@@H](NC(=O)[C@H](N)Cc2ccccc2)C(=O)N[C@@H](Cc2cccnc2)C(=O)N[C@H](Cc2c[nH]c3ccccc23)C(=O)N[C@@H](CCCCN)C(=O)N[C@@H]([C@@H](C)O)C(=O)N1)C(N)=O
10 | – | – | – | – | – | 56 | CC(C)[C@@H]1NC(=O)[C@H](CCCCN)NC(=O)[C@@H](Cc2c[nH]c3ccccc23)NC(=O)[C@H](Cc2cccnc2)NC(=O)[C@H](NC(=O)[C@@H](N)Cc2ccc3ccccc3c2)CSSC[C@@H](C(=O)N[C@@H](Cc2cccc(-c3ccccc3)c2)C(N)=O)NC1=O
11 | 1000 | 435 | 1230 | – | 1000 | – | CC(C)NC(=O)[C@@H]1CSSC[C@@H](NC(=O)[C@@H](N)Cc2ccc3ccccc3c2)C(=O)N[C@@H](Cc2ccc(O)cc2)C(=O)N[C@H](Cc2c[nH]c3ccccc23)C(=O)N[C@@H](CCCCN)C(=O)N[C@@H](C(C)C)C(=O)N1
12 | – | – | – | – | – | 108600 | CC(C)[C@@H]1NC(=O)[C@H](CCCCN)NC(=O)[C@@H](Cc2c[nH]c3ccccc23)NC(=O)[C@H](Cc2ccc(O)cc2)NC(=O)[C@H](NC(=O)[C@@H](N)Cc2ccc3ccccc3c2)CSSC[C@@H](C(=O)NC(C)(C)C)NC1=O
13 | 1000 | 526 | 619 | 178 | 1000 | – | CC(C)[C@H](NC(=O)[C@H](CCCCN)NC(=O)[C@@H](Cc1c[nH]c2ccccc12)NC(=O)[C@H](Cc1ccc(O)cc1)NC(=O)[C@@H](Cc1ccc(Cl)cc1)NC(=O)[C@H](N)Cc1ccc2ccccc2c1)C(=O)N[C@@H](Cc1ccccc1)C(=O)N[C@@H](Cc1ccc2ccccc2c1)C(N)=O
14 | 1000 | – | 404 | 1000 | – | – | CC(C)[C@@H]1NC(=O)[C@H](CCCCN)NC(=O)[C@@H](Cc2c[nH]c3ccccc23)NC(=O)[C@H](Cc2ccc(O)cc2)NC(=O)[C@@H](C)N(C)C(=O)[C@H](Cc2ccccc2)NC1=O
15 | 1000 | 1000 | 1610 | 1960 | 1000 | – | CC(C)[C@H](NC(=O)[C@H](CCCCN)NC(=O)[C@@H](Cc1c[nH]c2ccccc12)NC(=O)[C@H](Cc1ccc(O)cc1)NC(=O)[C@@H](Cc1ccc(Cl)cc1)NC(=O)[C@@H](N)Cc1ccc2ccccc2c1)C(=O)N[C@@H](Cc1ccccc1)C(=O)N[C@@H](Cc1ccc2ccccc2c1)C(N)=O
16 | 1660 | 82.9 | 1080 | 358 | 1000 | – | CC(C)[C@@H]1NC(=O)[C@H](CCCCN)NC(=O)[C@@H](Cc2c[nH]c3ccccc23)NC(=O)[C@H](Cc2ccc(O)cc2)NC(=O)[C@H](NC(=O)[C@H](N)Cc2ccc3ccccc3c2)CSSC[C@@H](C(=O)N[C@H](Cc2ccc3ccccc3c2)C(N)=O)NC1=O
17 | 588 | 77.2 | 649 | 221 | 1000 | – | CC(C)[C@@H]1NC(=O)[C@H](CCCCN)NC(=O)[C@@H](Cc2c[nH]c3ccccc23)NC(=O)[C@H](Cc2ccc(O)cc2)NC(=O)[C@H](NC(=O)[C@@H](N)Cc2c[nH]c3ccccc23)CSSC[C@@H](C(=O)N[C@H](Cc2ccc3ccccc3c2)C(N)=O)NC1=O (H-W[dC]Y[dW]KVC[d2Nal]-NH2; disulfide 2-7)
18 | 1090 | – | 1200 | 1000 | 1000 | – | CC(C)[C@@H]1NC(=O)[C@H](CCCCN)NC(=O)[C@@H](Cc2c[nH]c3ccccc23)NC(=O)[C@H](Cc2c[nH]cn2)NC(=O)[C@H](NC(=O)[C@@H](N)Cc2ccc3ccccc3c2)CSSC[C@@H](C(=O)N[C@@H](C(N)=O)C(c2ccccc2)c2ccccc2)NC1=O (H-[2Nal][dC]H[dW]KVC[dDip]-NH2; disulfide 2-7)
19 | 1000 | 355 | 903 | 1000 | 1000 | – | CC(C)[C@@H]1NC(=O)[C@H](CCCCN)NC(=O)[C@@H](Cc2c[nH]c3ccccc23)NC(=O)[C@H](Cc2cccnc2)NC(=O)[C@H](NC(=O)[C@@H](N)Cc2ccc3ccccc3c2)CSSC[C@@H](C(=O)N[C@H](C(N)=O)C(c2ccccc2)c2ccccc2)NC1=O (H-[2Nal][dC][3Pal][dW]KVC[Dip]-NH2; disulfide 2-7)
20 | 3220 | 23.4 | 177 | 101 | 632 | – | CC(C)[C@@H]1NC(=O)[C@H](CCCCN)NC(=O)[C@@H](Cc2c[nH]c3ccccc23)NC(=O)[C@H](Cc2ccc(O)cc2)NC(=O)[C@H](NC(=O)[C@@H](N)Cc2ccc([N+](=O)[O-])cc2)CSSC[C@@H](C(=O)N[C@@H](Cc2ccc(O)cc2)C(N)=O)NC1=O (H-[Phe(4-NO2)][dC]Y[dW]KVCY-NH2; disulfide 2-7)
21 | 245 | 35.3 | 235 | 529 | 757 | – | CC(C)[C@@H]1NC(=O)[C@H](CCCCN)NC(=O)[C@@H](Cc2c[nH]c3ccccc23)NC(=O)[C@H](Cc2cccnc2)NC(=O)[C@H](NC(=O)[C@@H](N)Cc2ccc([N+](=O)[O-])cc2)CSSC[C@@H](C(=O)N[C@@H](Cc2ccc(O)cc2)C(N)=O)NC1=O (H-[Phe(4-NO2)][dC][3Pal][dW]KVCY-NH2; disulfide 2-7)
22 | 1000 | 139 | 1000 | – | 1000 | – | CC(C)[C@@H]1NC(=O)[C@H](CCCCN)NC(=O)[C@@H](Cc2c[nH]c3ccccc23)NC(=O)[C@H](Cc2ccc(O)cc2)NC(=O)[C@@H](NC(=O)[C@H](N)Cc2ccc3ccccc3c2)CSSC[C@H](C(=O)N[C@@H](Cc2ccc3ccccc3c2)C(N)=O)NC1=O (stereo in doubt; 27)

Row | Compound | IC50 [1] [nM] | Ki [2] [nM] | IC50 [3] [nM] | Ki [4] [nM] | IC50 [5] [nM] | IC50 (Somatostatin receptor) [nM]
23 | CC(C)[C@@H]1NC(=O)[C@H](CCCCN)NC(=O)[C@@H](Cc2c[nH]c3ccccc23)NC(=O)[C@H](Cc2ccc(O)cc2)NC(=O)[C@H](NC(=O)[C@H](N)Cc2ccc3ccccc3c2)CSSC[C@@H](C(=O)N[C@H](C(N)=O)[C@@H](C)O)NC1=O | 1580 | 306 | – | – | – | –
24 | CC(C)[C@@H]1NC(=O)[C@H](CCCCN)NC(=O)[C@@H](Cc2c[nH]c3ccccc23)NC(=O)[C@H](Cc2ccc(O)cc2)NC(=O)[C@@H](NC(=O)[C@H](N)Cc2ccc3ccccc3c2)CSSC[C@H](C(=O)N[C@H](C(N)=O)[C@@H](C)O)NC1=O | 4840 | 350 | 1000 | – | – | –
25 | CC(C)[C@@H]1NC(=O)[C@H](CCCCN)NC(=O)[C@@H](Cc2c[nH]c3ccccc23)NC(=O)[C@H](Cc2ccc(O)cc2)NC(=O)[C@H](NC(=O)[C@@H](N)Cc2ccc3ccccc3c2)CSSC[C@@H](C(=O)N[C@H](C(N)=O)[C@@H](C)O)NC1=O | 2160 | 118 | 733 | – | – | –
